STAT3 act: IL-6 driven STAT3 reporter potentiators, primary screen, U3A cells, luciferase, luminescence, MLSCN library; 0.91% of 190,000 active; AID 871, 2007; IL-6 STAT3-luciferase reporter; 100% = signal with IL-6 EC80 alone; activation (% of control), % at 5.6 µM;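 active = activation above the screen-wide mean of compound activation plus 3 SD, cut at about 130% in these data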;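 note: 0% = background luminescence of wells with medium and substrate only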
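Assay system – human STAT1-deficient U3A cells with stable STAT3-luciferase reporter · Also added – IL-6 (33 ng/mL) · Schedule – compound 1 h, then IL-6 6 h at 37 °C · Technique – reporter luminescence signal · Evaluation – % activation versus median of IL-6-stimulated wells · Benchmarks – IL-6-only wells as 100% reference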
STAT1 act: STAT1 signaling activators, primary screen, cell-based, HTS, luciferase reporter. NIH 3T3 STAT1-luciferase reporter, IFN-gamma, luminescence; 100% = IFN-gamma alone, no compound. activation (% of control), % at 5.5 µM. 2.6% of 200,000 active. AID 932, 2007;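 active = activation above the screen-wide mean activation plus 3 SD, cut at about 130% in these data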;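 note: raw ratio to IFN-gamma control signal so 100% means no change and 0% no light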
STAT3 inh: IL-6 driven STAT3 reporter inhibitors, primary screen, U3A cells, luciferase, luminescence, MLSCN library; inhibition, % at 5.5 µM; IL-6 STAT3-luciferase reporter; host cell line lacks STAT1; AID 862, 2007; 0.89% of 190,000 active;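 active = inhibition above the mean inhibition across all screened compounds plus 3 SD, cut at about 44% in these data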;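 note: 0% = DMSO only wells and 100% = 100 µM nifuroxazide control wells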
NF-kB neuron act: activators of NF-kB expression in neurons, primary screen, cell-based, HTS | human neuronal cells, NF-kB reporter expression; active compounds read high | fold change at 12.5 µM | 1.6% of 190,000 active | AID 1239, 2008; in the data active = fold change above about 3.3
STAT1 inh: STAT1 signaling inhibitors, primary screen, cell-based, HTS, luciferase reporter. inhibition, % at 5.5 µM. NIH 3T3 STAT1-luciferase reporter, IFN-gamma, luminescence. 0.35% of 200,000 active. AID 920, 2007;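 active = inhibition above a set limit, the mean inhibition across all tested compounds plus 3 SD, cut at about 34% in these data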;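 note: 0% = IFN-gamma with DMSO and 100% = IFN-gamma with 300 µM nifuroxazide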
APP 5'UTR act: activators of APP 5'UTR luciferase reporter, primary screen, SH-SY5Y cells; 1% of 190,000 active; activation, % at 2 µM; SH-SY5Y APP 5'UTR luciferase reporter, luminescence; zero percent = DMSO vehicle wells;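 active = activation above a set limit, based on mean plus 3 SD of controls, cut at about 140% in these data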
The depositor's hits bear a star; . = not tested or not shown. This is a sample that favours compounds with a hit; in the whole collection about 4.9% have one here.

SMILES | STAT3 act | STAT1 act | STAT3 inh | NF-kB neuron act | STAT1 inh | APP 5'UTR act
COc1ccc(-c2nc3ccc([N+](=O)[O-])cc3o2)cc1 | 90 | 111 | 16 | 2.8 | -13 | 150*
COc1ccc(-n2c(C)cc(C3=NNC(=NC4CC4)SC3)c2C)cc1 | 80 | 42 | 28 | 1.3 | 62* | 93
c1ccc(Nc2nc3ccccc3o2)cc1 | 102 | 137* | -2 | 5.3* | -40 | 133
O=C(Nc1nnc(Cc2ccc(Cl)cc2)s1)C1CCCO1 (configuration not stated) | 106 | 104 | 1 | 1.2 | -5 | 30
O=C(/C=C/Nc1cccc(C(F)(F)F)c1)c1ccco1 | 118 | 133* | -14 | 2.1 | -35 | 77
COc1ccc(-c2cc(-c3ccc(OC)c(OC)c3)n[nH]2)c(O)c1 | 99 | 97 | -2 | 4* | 4 | 127
O=C(CCn1c(=O)[nH]c2ccccc2c1=O)NCCSCc1ccccc1 | 97 | 96 | 9 | 1.1 | 3 | 4
O=c1c(-c2ccc3c(c2)OCCO3)coc2cc(OC3OC(CO)C(O)C(O)C3O)ccc12 (configuration not stated) | . | . | . | . | . | 159*
Cc1ccc(C(=O)/C=C/c2ccc3c(c2)OCO3)o1 | 94 | 105 | 10 | 1.8 | -5 | 21
c1ccc(Nc2scc(-c3ccccc3)[n+]2Cc2ccco2)cc1 | 111 | 143* | -9 | 3.4* | -46 | 113
Cc1ccc2nc(SCc3ccc([N+](=O)[O-])cc3)[nH]c2c1 | 87 | 105 | 16 | 1.2 | -5 | 7
O=C(COC(=O)c1ncc(Cl)c(Cl)c1Cl)Nc1ccccc1OC(F)F | 134* | 102 | -40 | 1.2 | -2 | 9
O=[N+]([O-])c1ccccc1-c1cc(-c2ccccc2O)n[nH]1 | 123 | 96 | -31 | 2.5 | 4 | 98
CN(C)c1ccc(N=c2sc3ccccc3n2C)cc1 | 93 | 138* | 11 | 4.6* | -41 | 74
O=C1C2C3C=CC(C3)C2C(=O)N1c1ccc(Cc2ccncc2)cc1 (configuration not stated) | 83 | 89 | 23 | 0.85 | 12 | 11
O=C(CCc1nc2ccccc2[nH]1)NCc1ccc2c(c1)OCO2 | 100 | 98 | 0 | 0.88 | 3 | 5
CC(C)C(=O)Nc1cccc(-c2nc3ccccc3c(=O)o2)c1 | 84 | 93 | 20 | 0.95 | 14 | -1
COc1ccccc1-n1cc([C@@H]2C[C@H]3CN(c4ccccc4)C(=O)[C@]34CCCN24)cn1 | 114 | 111 | -11 | 0.79 | -14 | -95
O=C(N/N=C/c1ccccn1)c1ccc(Br)cc1 | 79 | 134* | 28 | 0.46 | -37 | 6
Oc1ccc(Br)cc1/C=N/N1CCCCC1 | 92 | 110 | 7 | 4* | -11 | 54
COc1ccccc1-c1n[nH]c(=S)n1N | 91 | 96 | 15 | 1.5 | 6 | 13
CCOc1ccc(-c2nc(-c3cccnc3)no2)cc1 | 68 | 140* | 37 | 6.8* | -44 | 129
CC1=NN(c2ccccc2)C(=O)C1N=Nc1ccccc1 (configuration not stated) | 133* | 109 | -39 | 1.1 | -10 | 95
CC(=O)Nc1ccc(-c2csc(NCc3ccco3)n2)cc1 | 108 | 137* | -6 | 3.7* | -46 | 116
CNc1ccccc(-c2ccc3ccccc3n2)c1=O | 111 | 147* | -7 | 2.3 | -54 | 104
SMILES | STAT3 act | STAT1 act | STAT3 inh | NF-kB neuron act | STAT1 inh | APP 5'UTR act
c1csc(-c2ccc3ccccc3n2)c1 | 88 | 147* | 16 | 2.2 | -52 | 43
O=C(Nc1ccc(N2CCCCC2)cc1)c1ccc2c(c1)OCCO2 | 75 | 133* | 33 | 3.8* | -36 | 135*
NCCCC[C@H]1CNC(=S)N1CCc1cccc(F)c1 | . | 105 | . | 0.94 | -4 | 1
O=C(COc1ccc(CO)cc1Cl)Nc1ccc(F)cc1 | 78 | 136* | 32 | 7.7* | -39 | .
COc1ccc(NC(=O)CC23CC4CC(C2)CC(n2nnc(C)n2)(C4)C3)cc1 | 104 | 95 | 8 | 1.2 | 4 | -9
O=C(Cc1cccs1)NNC(=O)C12CC3CC(CC(C3)C1)C2 | 102 | 104 | 0 | 0.91 | -4 | 20
Cc1ccc(C(=O)Nc2nc(C)c(C)s2)o1 | 101 | 132* | 4 | 4* | -34 | 132
Cc1nc2ccc(NC(=O)Cc3ccccc3F)cc2s1 | 98 | 141* | 7 | 6.8* | -49 | 133
Cc1ccc2c(CC(=O)Nc3cccc(S(=O)(=O)N4CCOCC4)c3)coc2c1 | 100 | 94 | 8 | 1 | 7 | -3
CCc1cc2ccc(C)cc2nc1SCC(=O)Nc1cc(C)on1 | 102 | 101 | 1 | 0.92 | -4 | 2
S=C(Nc1ccc2nc(-c3ccccn3)c(-c3ccccn3)nc2c1)N1CCCCC1 | 101 | 97 | 1 | 0.95 | 2 | -6
Cc1cc(C)n(CCCN2C(=O)c3cccc4cccc(c34)C2=O)n1 | 81 | 100 | 28 | 1.1 | -2 | 12
FC(F)(F)c1cccnc1N1CCN(c2ncnc3nc[nH]c23)CC1 | 88 | 97 | 15 | 1.4 | 4 | 7
Cc1[nH]c2ccccc2c1CC(=O)O | 133* | 99 | -34 | 0.88 | 1 | 8
O=S(=O)(c1ccccc1)c1cnc(-c2ccccc2)nc1N1CCCCC1 | 111 | 145* | -8 | 1.6 | -53 | -5
CC(C)(C)NC(=O)C1CCN(S(=O)(=O)c2cccc(C(F)(F)F)c2)CC1 | 95 | 87 | 8 | 1.1 | 12 | -13
COC(=O)c1sc(NC(=O)c2ccc(C)o2)nc1C | 93 | 121 | 7 | 1.3 | -22 | 70
O=C(NC(=S)Nc1ccc(N2CCCCC2)cc1)c1cccs1 | 93 | 148* | 17 | 1.5 | -56 | 136*
Cc1ccnc(SCc2nc3ccccc3s2)n1 | 136* | 130* | -32 | 1.9 | -33 | 106
CCOc1ncccc1C(=O)OCC(=O)N(CC(C)C)C1CCS(=O)(=O)C1 (configuration not stated) | 106 | 97 | 2 | 0.97 | 3 | 23
CCn1ccc(C(=O)Nc2ccc(Cl)cn2)n1 | 95 | 131* | 15 | 2.8 | -34 | .
CC(=O)c1ccc(-c2nc3ccccc3n2C)o1 | 90 | 130* | 15 | 2.2 | -32 | 40
Nc1nc(-c2cccc(F)c2)cs1 | 106 | 114 | -4 | 3.4* | -17 | 18
O=C(CCCN1C(=O)c2cccc3cccc(c23)C1=O)NCc1cccs1 | 80 | 94 | 27 | 1.1 | 4 | -1

Compound activity as filed in PubChem.
